Structures are written as SMILES. “Also recorded” adds a separate entry of the source. Where only a bound is given, the exact number is not on record here.

Broadly, the Ki is the equilibrium dissociation constant of an inhibitor or competing ligand from its target.

The subject of one assay is K‐Ras prenylation. The experiment in a line: Gel-shift assay. Conditions: MiaPaca‐2 cells, 48 hours, 30 and 100 µM. The class given is cell-based, human. A digest of the protocol:
(§1)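 MiaPaCa2 cells were grown in DMEM with 10% heat-inactivated FBS and 1% penicillin-streptomycin. They were treated 48 h with vehicle or test compound at 30 and 100 µM; the positive control, a dual FTase/GGTase I inhibitor, was used at 10 and 30 µM. Cells were PBS-washed and lysed with protease and phosphatase inhibitors. Lysates ran on 4–20% SDS-PAGE gel-shift blots, probed with anti-K-Ras or anti-Rap1A+B, plus anti-vinculin.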

In another assay the test system is Rap1 geranylgeranylation. The experiment in a line: Gel-shift assay. It counts as cell-based, human. Conditions: MiaPaca‐2 cells, 48 hours, 30 and 100 µM. A digest of the protocol:
as §1

Another assay addresses recombinant GGTase I (Homo sapiens, UniProt P49354+P53609). The experiment in a line: Fluorescent in vitro GGTase I inhibition assay. It counts as biochemical. The method in brief: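 Recombinant GGTase I (25–37 nM) was run with dansyl-labelled K-Ras C-terminal peptide (1 µM) and test compound at 0–500 µM. GGPP was diluted to a 110 µM working stock before use. Buffer was 50 mM Tris-HCl pH 7.5 with MgCl2, ZnCl2, dodecyl maltoside and DTT, at 37 °C. Fluorescence kinetics (ex 340/em 520 nm) were recorded over 5 min. n = 3, SEM.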

A further assay has as its target recombinant FTase (Homo sapiens, UniProt P49354+P49356). The experiment in a line: Fluorescent in vitro FTase inhibition assay. It counts as biochemical. The conditions noted are these: for selectivity for FTase over GGTase I: ratio of K i values GGTase I / FTase. A digest of the protocol:
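Recombinant FTase (25–37 nM) was reacted with dansyl-labelled K-Ras4B C-terminal peptide (1 µM) and FPP (5 µM), with test compound at 0–500 µM. Enzyme, substrates and compound were spotted separately, then buffer was added to start the reaction. Fluorescence (ex 340/em 520 nm) was followed for 5 min. n = 3, SEM.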

A further assay deals with MiaPaCa2 cells. The experiment in a line: Antiproliferative activity, trypan blue cell viability assay. The class given is cell-based, human. The conditions noted are these: for IC50: Homo sapiens, MIA PaCa-2, 72 h, read-out: IC50, antiproliferation activity. The method in brief:
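MiaPaCa2 cells (K-Ras G12C) seeded at 1×10³ cells/well and left overnight at 37 °C, 5% CO2. Next day they were given various concentrations of test compound and incubated 72 h at 37 °C, 5% CO2. A trypan blue assay followed, […]. Sotorasib served as positive control. n = 3, mean ± SEM.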

Chain of recombinant FTase (P49356 whole entry, one chain of several): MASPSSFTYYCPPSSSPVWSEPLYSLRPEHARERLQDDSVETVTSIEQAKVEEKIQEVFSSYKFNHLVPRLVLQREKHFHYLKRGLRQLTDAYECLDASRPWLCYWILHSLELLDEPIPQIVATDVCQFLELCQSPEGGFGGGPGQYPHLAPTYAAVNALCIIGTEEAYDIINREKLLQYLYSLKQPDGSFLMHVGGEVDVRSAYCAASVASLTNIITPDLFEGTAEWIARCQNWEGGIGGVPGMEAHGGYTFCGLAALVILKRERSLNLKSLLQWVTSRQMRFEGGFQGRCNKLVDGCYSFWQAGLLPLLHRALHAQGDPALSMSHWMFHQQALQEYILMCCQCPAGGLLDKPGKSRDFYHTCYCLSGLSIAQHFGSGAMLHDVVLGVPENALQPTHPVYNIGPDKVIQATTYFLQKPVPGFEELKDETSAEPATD
Chain of recombinant GGTase I (P53609 whole entry, one chain of several): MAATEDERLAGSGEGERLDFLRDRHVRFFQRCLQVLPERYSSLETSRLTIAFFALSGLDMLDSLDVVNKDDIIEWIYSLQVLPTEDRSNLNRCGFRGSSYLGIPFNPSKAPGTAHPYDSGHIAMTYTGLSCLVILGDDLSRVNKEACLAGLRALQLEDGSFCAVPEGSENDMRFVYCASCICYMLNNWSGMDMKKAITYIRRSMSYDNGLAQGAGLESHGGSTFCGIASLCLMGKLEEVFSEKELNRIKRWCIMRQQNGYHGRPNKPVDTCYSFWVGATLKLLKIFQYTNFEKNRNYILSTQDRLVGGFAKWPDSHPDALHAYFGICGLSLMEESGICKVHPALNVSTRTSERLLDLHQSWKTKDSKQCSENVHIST

Regarding `COC(=O)[C@H](CCSC)NC(=O)NC1(c2ccccc2)CCN(Cc2cncn2Cc2ccc(-n3cc(COCCCCCCNC(=O)c4ccc(N)cc4)nn3)cc2)CC1` [Compound 4c, Methyl ((1‐((1‐(4‐(4‐(((6‐(4‐aminobenzamido)hexyl)oxy)methyl)‐1H‐1,2,3‐triazol‐1‐yl)benzyl)‐1H‐imidazol‐5‐yl)methyl)‐4‐phenylpiperidin‐4‐yl)carbamoyl)‐L‐methioninate], in the assay on K‐Ras prenylation, the “inhibition of prenylation (processing) of K‐Ras in cells” value is recorded as “able to inhibit; also recorded: inhibit the processing; also recorded: disrupt the processing”. In addition, the “inhibition of geranylgeranylation (processing) of Rap1 in cells” value (shortened to “inhibition of geranylgeranylation”) in the assay with Rap1 geranylgeranylation is on record as “inhibited; also recorded: more potent than 2; also recorded: inhibit the processing; also recorded: disrupt the processing”.
`CSCC[C@H](NC(=O)NC1(c2ccccc2)CCN(Cc2cncn2Cc2ccc(-n3cc(COCCCCCCN)nn3)cc2)CC1)C(=O)O` [Compound 5b, ((1‐((1‐(4‐(4‐(((6‐Aminohexyl)oxy)methyl)‐1H‐1,2,3‐triazol‐1‐yl)benzyl)‐1H‐imidazol‐5‐yl)methyl)‐4‐phenylpiperidin‐4‐yl)carbamoyl)‐L‐methionine]: at recombinant GGTase I, the IC50 is 2400 nM and the inhibition constant (Ki) stood at 77 ± 51 nM. On recombinant FTase, the IC50 is 630 nM, the inhibitory constant (Ki) was found to be 3.8 ± 1.1 nM and the “selectivity for FTase over GGTase I” value is on record as 20 fold.
For `C#CCOCCCCCCNC(=O)c1ccc(C(=N)N)cc1` [Compound 13, 4‐Carbamimidoyl‐N‐(6‐(prop‐2‐yn‐1‐yloxy)hexyl)benzamide], the IC50 on recombinant GGTase I and at recombinant FTase was greater than 500000 nM in each case. Also, in the assay on MiaPaCa2 cells (MiaPaCa2 cells, 72 hours, trypan blue assay), the “antiproliferative activity (result in words)” value is “inactive”.
With `CSCC[C@H](NC(=O)NC1(c2ccccc2)CCN(Cc2cncn2Cc2ccc(N=[N+]=[N-])cc2)CC1)C(=O)O` [Compound 3, ((1‐((1‐(4‐Azidobenzyl)‐1H‐imidazol‐5‐yl)methyl)‐4‐phenylpiperidin‐4‐yl)carbamoyl)‐L‐methionine], at recombinant GGTase I, the IC50 is 6480 nM and the Ki turned out to be 210 nM. At recombinant FTase, the IC50 is 350 nM, the Ki amounted to 2.1 ± 0.5 nM and the “selectivity for FTase over GGTase I” value is given as 100 fold. Also, the “increase in potency for FTase compared to 1” value at recombinant FTase (ratio of K i values) came out at 376 fold.
Regarding `COC(=O)[C@H](CCSC)NC(=O)NC1(c2ccccc2)CCN(Cc2cncn2Cc2ccc(-n3cc(COCCCCCCNC(=O)c4ccc(C(=N)N)cc4)nn3)cc2)CC1` [Compound 4e, Methyl ((1‐((1‐(4‐(4‐(((6‐(4‐carbamimidoylbenzamido)hexyl)oxy)methyl)‐1H‐1,2,3‐triazol‐1‐yl)benzyl)‐1H‐imidazol‐5‐yl)methyl)‐4‐phenylpiperidin‐4‐yl)carbamoyl)‐L‐methioninate], in the assay with Rap1 geranylgeranylation, the “inhibition of geranylgeranylation” value is reported as “did not inhibit”.
`CSCC[C@H](NC(=O)NC1(c2ccccc2)CCN(Cc2cncn2Cc2ccc(-n3cc(COCCCCCCNC(=O)c4ccc(N)cc4)nn3)cc2)CC1)C(=O)O` [Compound 5c, ((1‐((1‐(4‐(4‐(((6‐(4‐Aminobenzamido)hexyl)oxy)methyl)‐1H‐1,2,3‐triazol‐1‐yl)benzyl)‐1H‐imidazol‐5‐yl)methyl)‐4‐phenylpiperidin‐4‐yl)carbamoyl)‐L‐methionine]: the IC50 is 90 nM on recombinant GGTase I and 752 nM on recombinant FTase. Also, the Ki was 2.9 ± 0.7 nM at recombinant GGTase I and 4.6 ± 0.08 nM on recombinant FTase.
For `CSCC[C@H](NC(=O)NC1(c2ccccc2)CCN(Cc2cnc[nH]2)CC1)C(=O)O` [Compound 1, ((1‐((1H‐Imidazol‐5‐yl)methyl)‐4‐phenylpiperidin‐4‐yl)carbamoyl)‐L‐methionine], the IC50 at recombinant GGTase I was greater than 500000 nM. Also, the inhibition constant Ki at recombinant FTase turned out to be 790 ± 45 nM.
With `CSCC[C@H](NC(=O)NC1(c2ccccc2)CCN(Cc2cncn2Cc2ccc(-n3cc(COCCCCCCNC(=N)N)nn3)cc2)CC1)C(=O)O` [Compound 5a, ((1‐((1‐(4‐(4‐(((6‐Guanidinohexyl)oxy)methyl)‐1H‐1,2,3‐triazol‐1‐yl)benzyl)‐1H‐imidazol‐5‐yl)methyl)‐4‐phenylpiperidin‐4‐yl)carbamoyl)‐L‐methionine], on recombinant GGTase I, the IC50 was 7840 nM and the inhibition constant Ki stood at 250 ± 50 nM. Moreover, on recombinant FTase, the IC50 was 290 nM, the Ki was found to be 1.7 ± 0.5 nM and the “selectivity for FTase over GGTase I” value is given as 147 fold.
For the molecule `CSCC[C@H](NC(=O)NC1(c2ccccc2)CCN(Cc2cncn2Cc2ccc(-n3cc(COCCCCCCNC(=O)c4ccc(C(=N)N)cc4)nn3)cc2)CC1)C(=O)O` [Compound 5e, ((1‐((1‐(4‐(4‐(((6‐(4‐Carbamimidoylbenzamido)hexyl)oxy)methyl)‐1H‐1,2,3‐triazol‐1‐yl)benzyl)‐1H‐imidazol‐5‐yl)methyl)‐4‐phenylpiperidin‐4‐yl)carbamoyl)‐L‐methionine], at recombinant GGTase I, the IC50 was 530 nM and the Ki stood at 17 ± 5 nM. In addition, at recombinant FTase, the IC50 was 330 nM and the Ki was determined as 2 ± 0.2 nM.
Turning to `C=CC(=O)N1CCN(c2nc(=O)n(-c3c(C)ccnc3C(C)C)c3nc(-c4c(O)cccc4F)c(F)cc23)[C@@H](C)C1` [sotorasib, reference compound], in the assay on MiaPaCa2 cells, the IC50 is 10 to 100 nM.
As to `COC(=O)[C@H](CCSC)NC(=O)NC1(c2ccccc2)CCN(Cc2cncn2Cc2ccc(N=[N+]=[N-])cc2)CC1` [Compound 2, Methyl ((1‐((1‐(4‐azidobenzyl)‐1H‐imidazol‐5‐yl)methyl)‐4‐phenylpiperidin‐4‐yl)carbamoyl)‐L‐methioninate], the “inhibition of prenylation (processing) of K‐Ras in cells” value with K‐Ras prenylation is given as “able to inhibit; also recorded: inhibit the processing”. Besides, in the assay on MiaPaCa2 cells, the IC50 fell in the range of 100 to 1000 nM. Moreover, the “IC50 relative to that of sotorasib” value in the assay with MiaPaCa2 cells (MiaPaCa2 cells, 72 hours) is “approximately 10 fold”. The “inhibition of geranylgeranylation” value with Rap1 geranylgeranylation is reported as “inhibited; also recorded: inhibit the processing”.
In the case of `CSCC[C@H](NC(=O)NC1(c2ccccc2)CCN(Cc2cncn2Cc2ccc(-n3cc(COCCCCCCNC(=O)c4ccc(NC(=N)N)cc4)nn3)cc2)CC1)C(=O)O` [Compound 5d, ((1‐((1‐(4‐(4‐(((6‐(4‐Guanidinobenzamido)hexyl)oxy)methyl)‐1H‐1,2,3‐triazol‐1‐yl)benzyl)‐1H‐imidazol‐5‐yl)methyl)‐4‐phenylpiperidin‐4‐yl)carbamoyl)‐L‐methionine], at recombinant GGTase I, the IC50 was 96 nM and the Ki came out at 3.1 ± 0.5 nM. In addition, at recombinant FTase, the IC50 was 300 nM and the inhibitory constant (Ki) was 1.8 ± 0.4 nM.
As to `COC(=O)[C@H](CCSC)NC(=O)NC1(c2ccccc2)CCN(Cc2cncn2Cc2ccc(-n3cc(COCCCCCCNC(=O)c4ccc(NC(=N)N)cc4)nn3)cc2)CC1` [Compound 4d, Methyl ((1‐((1‐(4‐(4‐(((6‐(4‐guanidinobenzamido)hexyl)oxy)methyl)‐1H‐1,2,3‐triazol‐1‐yl)benzyl)‐1H‐imidazol‐5‐yl)methyl)‐4‐phenylpiperidin‐4‐yl)carbamoyl)‐L‐methioninate], in the assay with Rap1 geranylgeranylation, the “inhibition of geranylgeranylation” value is “did not inhibit”.
As for `C#CCOCCCCCCNC(=N)N` [Compound 12, 1‐(6‐(Prop‐2‐yn‐1‐yloxy)hexyl)guanidine], the IC50 at recombinant FTase was greater than 500000 nM.

The values above are taken from paper PMC12080315 (Chemistry (Weinheim an Der Bergstrasse, Germany), 2025).
